Consider one compound from paper PMC12814486 (Bioorganic & medicinal chemistry, 2025).

In brackets after ≈: the same amount, converted by molar mass.

One series concerns the target Nociceptin (NOP) (Homo sapiens, UniProt P41146). The series is described as follows: NIMH PDSP binding screen. As to conditions: read-out: Inhibition (%) Nociceptin (NOP).
The next series has as its target 5-HT4 (Homo sapiens, UniProt Q13639). In words: NIMH PDSP binding screen. As to conditions: read-out: Inhibition (%) 5-HT4.
Series [1] in a line: Microsomal stability assay in liver microsomes. It counts as in vitro ADME. As to conditions: human, pH 7.4. Put shortly: (§1)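 Test compound was taken from a 1 mM DMSO stock. It was preincubated 5 min at 37 °C with liver microsomes in 0.1 M phosphate buffer, pH 7.4. Reaction was started with an NADPH regenerating system (glucose-6-phosphate, NADPH, glucose-6-phosphate dehydrogenase, MgCl2) and quenched with methanol at 0, 10, 20, 30 and 60 min. Samples were centrifuged and read by LC-MS SIM as peak area ratio to internal standard. k = negative slope of ln ratio vs time; CLint = k/P (P = protein concentration). Duplicates or triplicates were averaged.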

The next series concerns the target T1, 5-HT1A (Homo sapiens, UniProt P08908).
T1 sequence (P08908 1-422): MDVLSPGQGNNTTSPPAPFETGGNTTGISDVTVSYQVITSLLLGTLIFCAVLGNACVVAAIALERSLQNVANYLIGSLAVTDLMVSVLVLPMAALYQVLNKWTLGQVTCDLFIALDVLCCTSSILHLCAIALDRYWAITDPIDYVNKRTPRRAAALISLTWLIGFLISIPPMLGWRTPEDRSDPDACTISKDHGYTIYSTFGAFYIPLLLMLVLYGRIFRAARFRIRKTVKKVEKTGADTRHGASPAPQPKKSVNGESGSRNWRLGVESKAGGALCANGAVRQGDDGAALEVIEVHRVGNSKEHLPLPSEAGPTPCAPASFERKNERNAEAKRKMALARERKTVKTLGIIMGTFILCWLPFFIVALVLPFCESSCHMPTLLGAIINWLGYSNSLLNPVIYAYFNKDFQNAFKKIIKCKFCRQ
The series is described as follows: NIMH PDSP binding screen. As to conditions: read-out: Inhibition (%) 5-HT1A.

A further series has as its target 5-HT2B (Homo sapiens, UniProt P41595). The series is described as follows: NIMH PDSP binding screen. As to conditions: read-out: Inhibition (%) 5-HT2B.
The subject of a further series is male Sprague-Dawley rats. The series is described as follows: Home cage wheel running. As to conditions: 3 mg/kg intraperitoneal, vs vehicle, n = 8/group. Format: in vivo, rat.
A further series can be described thus: Solubility assay. Format: physicochemical. As to conditions: sodium phosphate buffer, pH 7.4, aqueous buffer, kinetic from dmso stock.
A further series deals with 5-HT1B (Homo sapiens, UniProt P28222). In words: NIMH PDSP binding screen. As to conditions: read-out: Inhibition (%) 5-HT1B.
Sequence of 5-HT1B (P28222 whole entry, species assumed): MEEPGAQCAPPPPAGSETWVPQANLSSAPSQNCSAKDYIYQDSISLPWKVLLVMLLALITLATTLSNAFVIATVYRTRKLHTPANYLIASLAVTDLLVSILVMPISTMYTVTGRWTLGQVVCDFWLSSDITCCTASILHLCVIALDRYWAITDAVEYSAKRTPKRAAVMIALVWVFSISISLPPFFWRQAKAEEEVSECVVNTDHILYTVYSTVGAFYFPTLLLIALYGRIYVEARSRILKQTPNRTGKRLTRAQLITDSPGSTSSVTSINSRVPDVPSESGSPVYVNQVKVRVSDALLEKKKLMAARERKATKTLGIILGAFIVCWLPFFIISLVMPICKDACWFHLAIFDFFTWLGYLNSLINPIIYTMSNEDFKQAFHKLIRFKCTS
Series [2] can be described thus: Microsomal stability assay in liver microsomes. Format: in vitro ADME. As to conditions: rat, pH 7.4. The essentials:
as §1

The next series has as its target Kappa opioid (KOR) (Homo sapiens, UniProt P41145). The series is described as follows: NIMH PDSP binding screen. As to conditions: read-out: Inhibition (%) Kappa opioid (KOR).
A further series addresses T2, human FAAH (Homo sapiens, UniProt O00519).
T2 sequence (O00519 1-579): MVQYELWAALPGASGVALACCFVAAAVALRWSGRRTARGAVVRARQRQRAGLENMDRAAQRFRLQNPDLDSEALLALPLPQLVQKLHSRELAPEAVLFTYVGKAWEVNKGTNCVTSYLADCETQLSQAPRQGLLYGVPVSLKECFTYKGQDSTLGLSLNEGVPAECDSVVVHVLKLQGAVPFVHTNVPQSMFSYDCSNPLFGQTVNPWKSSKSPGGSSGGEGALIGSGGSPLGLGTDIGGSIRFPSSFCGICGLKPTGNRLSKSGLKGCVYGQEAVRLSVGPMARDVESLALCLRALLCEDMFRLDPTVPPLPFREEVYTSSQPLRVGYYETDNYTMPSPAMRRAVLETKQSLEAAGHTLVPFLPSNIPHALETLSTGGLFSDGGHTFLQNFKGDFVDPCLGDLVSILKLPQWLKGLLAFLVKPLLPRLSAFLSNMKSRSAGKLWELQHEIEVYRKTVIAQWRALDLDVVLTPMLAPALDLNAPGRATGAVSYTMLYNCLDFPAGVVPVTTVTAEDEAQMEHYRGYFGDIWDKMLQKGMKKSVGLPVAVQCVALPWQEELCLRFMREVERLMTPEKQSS
The series is described as follows: FAAH inhibition assay. Format: biochemical.

The target in a further series is T3, rat sEH (Rattus norvegicus, UniProt P80299).
T3 sequence (P80299 1-554): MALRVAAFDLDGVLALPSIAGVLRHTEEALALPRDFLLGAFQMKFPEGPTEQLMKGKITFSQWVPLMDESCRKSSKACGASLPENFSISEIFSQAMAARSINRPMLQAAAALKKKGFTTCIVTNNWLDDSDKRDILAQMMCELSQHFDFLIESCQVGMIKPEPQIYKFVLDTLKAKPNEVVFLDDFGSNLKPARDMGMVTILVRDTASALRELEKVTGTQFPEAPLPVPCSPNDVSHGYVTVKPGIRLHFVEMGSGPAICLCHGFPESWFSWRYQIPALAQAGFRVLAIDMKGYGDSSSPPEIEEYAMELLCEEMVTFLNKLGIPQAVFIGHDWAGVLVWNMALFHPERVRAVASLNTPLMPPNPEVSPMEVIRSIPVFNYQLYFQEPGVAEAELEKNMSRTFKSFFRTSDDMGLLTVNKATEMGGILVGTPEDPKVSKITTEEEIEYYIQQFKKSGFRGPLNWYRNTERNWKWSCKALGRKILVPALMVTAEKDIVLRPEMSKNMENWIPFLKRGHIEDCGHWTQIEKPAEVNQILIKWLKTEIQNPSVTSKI
In words: sEH inhibition assay. It counts as biochemical.

Another series has as its target T4, 5-HT2C (Homo sapiens, UniProt P28335).
T4 sequence (P28335 33-458): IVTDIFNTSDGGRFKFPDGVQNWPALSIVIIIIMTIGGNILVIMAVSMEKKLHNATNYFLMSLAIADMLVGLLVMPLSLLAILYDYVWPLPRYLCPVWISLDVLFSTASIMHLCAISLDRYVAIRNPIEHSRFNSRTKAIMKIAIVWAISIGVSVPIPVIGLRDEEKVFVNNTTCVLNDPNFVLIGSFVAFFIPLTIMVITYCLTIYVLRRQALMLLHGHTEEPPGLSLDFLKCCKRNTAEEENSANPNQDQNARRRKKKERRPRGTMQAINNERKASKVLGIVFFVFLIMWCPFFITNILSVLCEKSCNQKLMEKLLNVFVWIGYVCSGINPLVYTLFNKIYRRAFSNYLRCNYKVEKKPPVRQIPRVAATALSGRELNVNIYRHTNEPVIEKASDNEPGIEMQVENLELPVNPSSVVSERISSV
The series is described as follows: NIMH PDSP binding screen. As to conditions: read-out: Inhibition (%) 5-HT2C.

Sequence of Nociceptin (NOP) (P41146 whole entry): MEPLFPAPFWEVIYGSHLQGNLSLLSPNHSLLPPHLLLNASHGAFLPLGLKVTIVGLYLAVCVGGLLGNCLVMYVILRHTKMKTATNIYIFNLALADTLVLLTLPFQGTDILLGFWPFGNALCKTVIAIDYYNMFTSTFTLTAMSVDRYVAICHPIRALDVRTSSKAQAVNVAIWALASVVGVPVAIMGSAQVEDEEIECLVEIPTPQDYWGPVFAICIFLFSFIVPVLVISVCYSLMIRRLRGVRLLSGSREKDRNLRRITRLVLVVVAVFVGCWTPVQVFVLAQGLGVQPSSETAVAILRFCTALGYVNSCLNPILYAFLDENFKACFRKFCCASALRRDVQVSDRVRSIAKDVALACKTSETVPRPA
Sequence of Kappa opioid (KOR) (P41145 whole entry): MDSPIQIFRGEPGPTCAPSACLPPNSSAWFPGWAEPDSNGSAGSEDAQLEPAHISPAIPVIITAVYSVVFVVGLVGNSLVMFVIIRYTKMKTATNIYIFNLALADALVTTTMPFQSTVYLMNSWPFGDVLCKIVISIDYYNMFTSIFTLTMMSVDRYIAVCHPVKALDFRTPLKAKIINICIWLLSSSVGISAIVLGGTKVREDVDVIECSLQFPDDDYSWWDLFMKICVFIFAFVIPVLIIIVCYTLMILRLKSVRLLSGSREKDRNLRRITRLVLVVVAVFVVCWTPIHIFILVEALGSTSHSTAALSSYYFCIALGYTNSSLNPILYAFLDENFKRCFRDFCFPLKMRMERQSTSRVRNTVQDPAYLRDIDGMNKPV
Sequence of 5-HT4 (Q13639 whole entry, species assumed): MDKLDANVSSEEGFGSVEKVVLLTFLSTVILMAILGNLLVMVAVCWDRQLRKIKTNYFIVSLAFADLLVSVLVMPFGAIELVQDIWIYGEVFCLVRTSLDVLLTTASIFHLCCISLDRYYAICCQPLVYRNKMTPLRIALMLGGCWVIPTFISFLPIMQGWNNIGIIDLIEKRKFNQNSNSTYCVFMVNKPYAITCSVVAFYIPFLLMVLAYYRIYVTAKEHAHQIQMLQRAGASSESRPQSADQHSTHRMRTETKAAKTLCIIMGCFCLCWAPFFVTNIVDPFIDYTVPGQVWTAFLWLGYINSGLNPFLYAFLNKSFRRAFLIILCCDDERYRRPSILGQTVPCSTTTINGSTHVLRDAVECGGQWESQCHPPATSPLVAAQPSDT
Sequence of 5-HT2B (P41595 whole entry, species assumed): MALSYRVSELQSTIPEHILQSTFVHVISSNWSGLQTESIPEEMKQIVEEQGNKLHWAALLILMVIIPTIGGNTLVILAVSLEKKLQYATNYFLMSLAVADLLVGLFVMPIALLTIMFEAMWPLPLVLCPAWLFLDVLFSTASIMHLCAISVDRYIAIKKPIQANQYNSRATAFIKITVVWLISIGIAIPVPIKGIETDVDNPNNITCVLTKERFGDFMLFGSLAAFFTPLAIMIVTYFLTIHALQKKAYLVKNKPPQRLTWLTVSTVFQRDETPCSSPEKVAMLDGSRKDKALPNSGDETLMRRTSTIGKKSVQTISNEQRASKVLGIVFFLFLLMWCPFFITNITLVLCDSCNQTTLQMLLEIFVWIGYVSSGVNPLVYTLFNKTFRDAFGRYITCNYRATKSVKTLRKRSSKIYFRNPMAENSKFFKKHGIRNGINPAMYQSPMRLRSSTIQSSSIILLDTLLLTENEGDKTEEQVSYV

As to `O=C(Nc1ccc(-c2cnc3ccccc3n2)cc1)C1CCN(S(=O)(=O)c2ccccc2Cl)CC1` [Compound 4m, 1-((2-chlorophenyl)sulfonyl)-N-(4-(quinoxalin-2-yl)phenyl)piperidine-4-carboxamide], the inhibition at 10 µM on Nociceptin (NOP) is -5.22 ± 3.98%; on 5-HT4, 29.6 ± 23.2%; on 5-HT1A, -18 ± 14.6%; at 5-HT2B, -4.41 ± 7.06%; at 5-HT1B it was 22.2 ± 6.67%; on Kappa opioid (KOR) it was 5.59 ± 6.57%. The inhibition at 10 µM at 5-HT2C was -18.2 ± 3.45%. The values for the half-life at 1 µM in series [1] and in series [2] were over 60 min and 26 min, respectively. Besides, the microsomal CLint at 1 µM in series [1] stood at 22.5 µL/min/mg; in series [2] it was 52.6 µL/min/mg. In the series with male Sprague-Dawley rats, the “wheel revolutions in the 15 min after drug injection” value is listed as “significantly lower”. Besides, the solubility in “Solubility assay” fell in the range of 31 to 63 µM (≈ 15.7 to 31.9 µg/mL). Further, the 50% inhibitory concentration (IC50) turned out to be 2.9 nM against human FAAH and 0.3 nM on rat sEH.

As a reminder, the inhibition is the drop in the measured response relative to a control, in per cent. A word on the half-life: it is the time needed for the level to fall by half in the phase considered. Broadly, the microsomal CLint is the rate of metabolic loss divided by the concentration. High values mean faster metabolism, low ones greater metabolic stability. As a reminder, the solubility is how much of the substance goes into solution per volume. As a reminder, the IC50 is the midpoint of a concentration-inhibition curve.
